Series [1] concerns the target CYP2D6 (Homo sapiens, UniProt P10635). In words: CYP2D6 inhibition in human liver microsomes. It is filed as in vitro ADME. An outline of the steps: (§1)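 Pooled human liver microsomes were incubated with standard CYP-selective substrates, with and without test compound at 0.03–100 μM. Standard selective inhibitors for each isoform ran in parallel as positive controls. Read-out was IC50. For CYP3A4 only, time-dependent inhibition was also tested after 30 min preincubation, using midazolam and testosterone as substrates.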
(In general: Liver microsomes are a subcellular fraction often used to study metabolism.)

Series [2] has as its target OCT2 (Homo sapiens, UniProt O15244). Nature of the series: OCT2 uptake inhibition in transfected HEK cells. Type of series: in vitro ADME. An outline of the steps:
(§2)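 HEK cells overexpressing NTCP, OAT1, OAT3, OATP2B1, OCT1 or OCT2 were incubated with probe substrate. Pairs were estrone 3-sulfate/cyclosporin A (NTCP), PAH/probenecid (OAT1), furosemide/probenecid (OAT3), estrone 3-sulfate/glibenclamide (OATP2B1), 3H-MPP+/decynium 22 (OCT1) and 3H-MPP+/imipramine (OCT2). IC50 was determined with and without test compound, at ≤50 µM for the parent and ≤10 µM for the metabolite.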

The target of series [3] is MRP2 (Homo sapiens, UniProt Q92887). Nature of the series: MRP2 inhibition in transfected HEK cells. Type of series: in vitro ADME. An outline of the steps:
(§3)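 HEK cells were transfected with MRP2, MATE1 or MATE2-K. Pairs were CDCF/benzbromarone (MRP2), metformin/cimetidine (MATE1) and metformin/pyrimethamine (MATE2-K). Probe transport was assessed with and without test compound, and IC50 was determined.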

For series [4], the target named is OAT3 (Homo sapiens, UniProt Q8TCC7). In words: OAT3 uptake inhibition in transfected HEK cells. Type of series: in vitro ADME. A digest of the protocol: as §2
Series [5] concerns CYP3A4. Nature of the series: Relative induction score. Set-up: species or system human. To be noted: sensitive CYP3A4 substrate midazolam. A digest of the protocol:
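The relative induction score (RIS) method was applied to CYP3A4 induction data from hepatocytes of three donors treated for 3 days. Strong, moderate and weak reference inducers (rifampicin, bosentan, pioglitazone) served as calibrators for estimating clinical DDI risk.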

The target in series [6] is CYP2E1 (Homo sapiens, UniProt P05181). Nature of the series: CYP2E1 inhibition in human liver microsomes. It is filed as in vitro ADME. A digest of the protocol: as §1
In series [7] the target is CYP2C19 (Homo sapiens, UniProt P33261). In words: CYP2C19 inhibition in human liver microsomes. Type of series: in vitro ADME. A digest of the protocol: as §1
Series [8] has as its target T1, CYP2C8 (Homo sapiens, UniProt P10632).
T1 sequence (P10632 1-490): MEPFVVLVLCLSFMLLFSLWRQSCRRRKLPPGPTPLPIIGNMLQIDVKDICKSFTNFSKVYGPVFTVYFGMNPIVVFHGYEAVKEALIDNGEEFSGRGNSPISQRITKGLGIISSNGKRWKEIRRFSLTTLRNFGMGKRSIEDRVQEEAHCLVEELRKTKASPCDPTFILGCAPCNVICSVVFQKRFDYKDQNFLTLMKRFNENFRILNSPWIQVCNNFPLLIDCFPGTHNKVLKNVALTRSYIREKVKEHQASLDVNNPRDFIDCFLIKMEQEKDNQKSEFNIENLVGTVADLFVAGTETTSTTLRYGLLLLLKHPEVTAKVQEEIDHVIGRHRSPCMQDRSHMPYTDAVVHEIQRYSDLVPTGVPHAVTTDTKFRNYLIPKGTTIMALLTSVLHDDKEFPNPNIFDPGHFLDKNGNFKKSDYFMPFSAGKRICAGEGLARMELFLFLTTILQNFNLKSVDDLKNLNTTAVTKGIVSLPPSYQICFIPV
In words: CYP2C8 inhibition in human liver microsomes. Type of series: in vitro ADME. An outline of the steps: as §1

Series [9] concerns the target T2, BCRP (Homo sapiens, UniProt Q9UNQ0).
T2 sequence (Q9UNQ0 1-655): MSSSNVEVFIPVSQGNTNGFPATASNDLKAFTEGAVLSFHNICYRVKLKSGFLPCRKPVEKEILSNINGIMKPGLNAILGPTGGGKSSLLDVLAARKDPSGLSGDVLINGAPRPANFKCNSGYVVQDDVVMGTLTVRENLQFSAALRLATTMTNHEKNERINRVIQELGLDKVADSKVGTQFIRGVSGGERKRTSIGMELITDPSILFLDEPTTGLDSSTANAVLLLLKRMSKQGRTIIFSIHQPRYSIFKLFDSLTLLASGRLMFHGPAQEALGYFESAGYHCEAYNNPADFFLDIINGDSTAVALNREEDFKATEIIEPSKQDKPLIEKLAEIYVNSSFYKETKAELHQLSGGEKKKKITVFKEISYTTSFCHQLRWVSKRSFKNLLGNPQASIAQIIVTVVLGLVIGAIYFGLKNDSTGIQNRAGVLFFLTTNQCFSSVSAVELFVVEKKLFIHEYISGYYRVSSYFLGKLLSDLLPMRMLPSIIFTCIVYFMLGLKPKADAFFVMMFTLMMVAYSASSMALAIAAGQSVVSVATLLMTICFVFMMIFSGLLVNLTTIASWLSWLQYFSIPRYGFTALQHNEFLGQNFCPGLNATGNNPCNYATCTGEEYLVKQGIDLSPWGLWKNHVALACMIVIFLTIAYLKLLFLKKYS
In words: BCRP inhibition in Caco-2 cells. It is filed as in vitro ADME. A digest of the protocol:
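Efflux transporter inhibition in Caco-2 monolayers. Test compound at 0.25–60 μM. Probe/reference-inhibitor pairs were digoxin/cyclosporin A (P-gp) and cladribine/Ko143 (BCRP). Probe transport was measured with and without test compound, and IC50 was derived from that inhibition.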

Series [10] concerns the target MATE2-K (Homo sapiens, UniProt Q86VL8). Nature of the series: MATE2-K inhibition in transfected HEK cells. Type of series: in vitro ADME. An outline of the steps: as §3
Series [11] deals with CYP3A4. In words: CYP3A4 induction in primary-cultured human hepatocytes. It is filed as in vitro ADME. To be noted: for induction of CYP3A4 enzymatic activity: three donors, 3 days dosing, 0.005–10 mg/l.
Series [12] concerns the target T3, CYP2B6 (Homo sapiens, UniProt P20813).
T3 sequence (P20813 1-491): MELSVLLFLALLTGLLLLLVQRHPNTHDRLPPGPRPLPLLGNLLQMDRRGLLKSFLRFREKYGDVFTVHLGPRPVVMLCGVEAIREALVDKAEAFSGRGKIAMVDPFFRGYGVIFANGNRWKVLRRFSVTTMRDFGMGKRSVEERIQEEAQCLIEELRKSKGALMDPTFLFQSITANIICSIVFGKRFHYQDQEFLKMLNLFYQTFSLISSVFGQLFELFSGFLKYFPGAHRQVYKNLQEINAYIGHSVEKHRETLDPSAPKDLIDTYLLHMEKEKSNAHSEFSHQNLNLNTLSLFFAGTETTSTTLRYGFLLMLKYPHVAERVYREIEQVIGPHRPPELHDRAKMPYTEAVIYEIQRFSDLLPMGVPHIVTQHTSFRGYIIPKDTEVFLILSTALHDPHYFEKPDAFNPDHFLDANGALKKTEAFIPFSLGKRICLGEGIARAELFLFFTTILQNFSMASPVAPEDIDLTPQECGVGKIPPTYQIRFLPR
Nature of the series: biochemical. It is filed as in vitro ADME.

The subject of series [13] is CYP2B6. It is filed as in vitro ADME. Particulars: primary human hepatocytes, three donors, 3 days dosing, 0.005–10 mg/l.

Read-outs that look alike come from different tables or passages of the source. Some results are limits rather than exact numbers.

Sequence of MRP2 (Q92887 whole entry): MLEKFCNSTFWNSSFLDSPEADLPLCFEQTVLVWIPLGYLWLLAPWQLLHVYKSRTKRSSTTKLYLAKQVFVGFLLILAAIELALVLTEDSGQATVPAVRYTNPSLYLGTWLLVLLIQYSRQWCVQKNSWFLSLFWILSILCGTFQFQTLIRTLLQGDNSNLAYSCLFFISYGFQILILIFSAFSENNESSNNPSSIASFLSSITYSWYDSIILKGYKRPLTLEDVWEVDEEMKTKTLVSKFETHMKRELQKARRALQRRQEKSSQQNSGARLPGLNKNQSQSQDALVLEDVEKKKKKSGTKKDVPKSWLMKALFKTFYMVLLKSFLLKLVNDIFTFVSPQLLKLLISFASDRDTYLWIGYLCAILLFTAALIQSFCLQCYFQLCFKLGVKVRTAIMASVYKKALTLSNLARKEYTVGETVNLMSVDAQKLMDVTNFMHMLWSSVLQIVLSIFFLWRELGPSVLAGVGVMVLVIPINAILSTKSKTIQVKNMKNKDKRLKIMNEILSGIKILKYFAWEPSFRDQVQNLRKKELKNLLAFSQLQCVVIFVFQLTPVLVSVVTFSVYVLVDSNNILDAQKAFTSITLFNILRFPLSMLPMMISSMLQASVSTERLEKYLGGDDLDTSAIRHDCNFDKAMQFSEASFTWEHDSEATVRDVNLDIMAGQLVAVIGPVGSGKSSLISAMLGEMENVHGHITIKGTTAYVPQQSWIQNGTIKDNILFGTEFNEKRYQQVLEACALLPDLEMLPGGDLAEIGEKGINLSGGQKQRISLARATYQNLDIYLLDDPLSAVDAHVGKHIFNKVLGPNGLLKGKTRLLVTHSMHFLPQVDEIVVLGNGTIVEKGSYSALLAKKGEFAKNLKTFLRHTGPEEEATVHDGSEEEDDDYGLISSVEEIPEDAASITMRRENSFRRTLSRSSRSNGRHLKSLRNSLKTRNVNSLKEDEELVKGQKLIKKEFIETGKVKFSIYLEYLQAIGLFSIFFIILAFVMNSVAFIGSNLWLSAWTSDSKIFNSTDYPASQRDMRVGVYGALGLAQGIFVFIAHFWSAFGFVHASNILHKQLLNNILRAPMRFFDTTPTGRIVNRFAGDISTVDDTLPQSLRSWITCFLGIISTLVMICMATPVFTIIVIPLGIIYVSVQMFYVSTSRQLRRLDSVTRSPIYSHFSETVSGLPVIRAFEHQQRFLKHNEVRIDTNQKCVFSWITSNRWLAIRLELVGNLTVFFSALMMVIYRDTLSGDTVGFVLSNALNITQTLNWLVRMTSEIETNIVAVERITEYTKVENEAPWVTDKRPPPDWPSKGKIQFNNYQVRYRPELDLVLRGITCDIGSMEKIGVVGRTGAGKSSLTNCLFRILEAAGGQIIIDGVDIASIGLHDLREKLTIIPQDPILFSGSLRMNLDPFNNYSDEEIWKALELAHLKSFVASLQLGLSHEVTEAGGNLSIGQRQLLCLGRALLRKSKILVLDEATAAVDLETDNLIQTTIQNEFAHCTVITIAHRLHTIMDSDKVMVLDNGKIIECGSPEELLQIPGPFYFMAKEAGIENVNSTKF
Sequence of OCT2 (O15244 whole entry): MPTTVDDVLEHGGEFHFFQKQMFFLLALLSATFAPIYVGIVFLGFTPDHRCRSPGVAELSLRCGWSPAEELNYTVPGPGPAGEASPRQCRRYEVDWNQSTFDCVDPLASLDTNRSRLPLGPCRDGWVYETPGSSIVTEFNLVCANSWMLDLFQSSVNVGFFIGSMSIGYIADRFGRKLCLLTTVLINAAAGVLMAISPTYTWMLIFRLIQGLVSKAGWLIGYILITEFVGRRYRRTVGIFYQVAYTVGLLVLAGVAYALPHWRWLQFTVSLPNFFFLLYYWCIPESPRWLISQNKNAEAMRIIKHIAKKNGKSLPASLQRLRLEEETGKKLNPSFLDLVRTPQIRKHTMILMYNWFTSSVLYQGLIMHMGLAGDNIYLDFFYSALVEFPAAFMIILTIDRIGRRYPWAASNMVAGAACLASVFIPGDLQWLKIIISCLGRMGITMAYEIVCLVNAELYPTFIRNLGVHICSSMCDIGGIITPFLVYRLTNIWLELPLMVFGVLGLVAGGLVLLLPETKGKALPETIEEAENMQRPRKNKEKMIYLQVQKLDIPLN
Sequence of OAT3 (Q8TCC7 whole entry): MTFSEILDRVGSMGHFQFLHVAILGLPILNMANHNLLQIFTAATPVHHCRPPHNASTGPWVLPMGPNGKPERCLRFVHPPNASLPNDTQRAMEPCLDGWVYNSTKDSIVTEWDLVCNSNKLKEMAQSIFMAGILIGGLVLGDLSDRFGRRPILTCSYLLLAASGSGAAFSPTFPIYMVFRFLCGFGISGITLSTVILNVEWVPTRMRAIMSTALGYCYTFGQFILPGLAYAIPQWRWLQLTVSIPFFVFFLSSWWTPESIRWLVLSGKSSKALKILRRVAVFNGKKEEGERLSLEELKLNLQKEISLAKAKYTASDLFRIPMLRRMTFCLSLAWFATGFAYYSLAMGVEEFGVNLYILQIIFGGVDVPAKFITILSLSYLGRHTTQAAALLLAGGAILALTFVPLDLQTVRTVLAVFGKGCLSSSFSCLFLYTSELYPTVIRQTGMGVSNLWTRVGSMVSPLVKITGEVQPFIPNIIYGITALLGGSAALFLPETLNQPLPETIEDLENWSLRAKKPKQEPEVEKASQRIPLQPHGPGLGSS
Sequence of CYP2D6 (P10635 whole entry, canonical isoform): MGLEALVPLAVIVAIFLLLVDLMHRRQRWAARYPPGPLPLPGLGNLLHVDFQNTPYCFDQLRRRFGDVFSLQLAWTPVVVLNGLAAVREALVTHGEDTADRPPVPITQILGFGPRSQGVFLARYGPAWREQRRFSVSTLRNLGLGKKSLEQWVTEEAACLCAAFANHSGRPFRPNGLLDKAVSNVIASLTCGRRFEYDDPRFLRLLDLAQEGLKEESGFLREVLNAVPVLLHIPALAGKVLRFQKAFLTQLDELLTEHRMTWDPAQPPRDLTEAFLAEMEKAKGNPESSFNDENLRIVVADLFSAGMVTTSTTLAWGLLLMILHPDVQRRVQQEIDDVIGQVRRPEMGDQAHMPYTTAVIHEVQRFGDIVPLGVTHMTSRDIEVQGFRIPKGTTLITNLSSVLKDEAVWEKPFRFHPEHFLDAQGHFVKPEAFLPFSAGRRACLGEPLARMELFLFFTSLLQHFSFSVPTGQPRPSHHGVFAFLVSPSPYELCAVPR
Sequence of CYP2E1 (P05181 whole entry): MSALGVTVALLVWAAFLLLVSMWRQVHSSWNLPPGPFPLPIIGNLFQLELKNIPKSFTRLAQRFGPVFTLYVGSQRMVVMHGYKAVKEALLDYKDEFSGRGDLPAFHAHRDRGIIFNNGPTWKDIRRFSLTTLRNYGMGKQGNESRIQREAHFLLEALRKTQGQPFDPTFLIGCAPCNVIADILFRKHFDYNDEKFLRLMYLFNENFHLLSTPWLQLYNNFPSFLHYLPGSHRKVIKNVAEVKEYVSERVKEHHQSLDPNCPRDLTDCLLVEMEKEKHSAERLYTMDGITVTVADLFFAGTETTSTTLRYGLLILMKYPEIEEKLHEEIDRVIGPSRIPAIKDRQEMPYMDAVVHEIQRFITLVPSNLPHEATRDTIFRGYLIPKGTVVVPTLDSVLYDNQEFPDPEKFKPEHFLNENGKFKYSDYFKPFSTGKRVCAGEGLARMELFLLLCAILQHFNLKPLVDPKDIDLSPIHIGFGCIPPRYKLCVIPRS
Sequence of MATE2-K (Q86VL8 1-566 isoform Q86VL8-3): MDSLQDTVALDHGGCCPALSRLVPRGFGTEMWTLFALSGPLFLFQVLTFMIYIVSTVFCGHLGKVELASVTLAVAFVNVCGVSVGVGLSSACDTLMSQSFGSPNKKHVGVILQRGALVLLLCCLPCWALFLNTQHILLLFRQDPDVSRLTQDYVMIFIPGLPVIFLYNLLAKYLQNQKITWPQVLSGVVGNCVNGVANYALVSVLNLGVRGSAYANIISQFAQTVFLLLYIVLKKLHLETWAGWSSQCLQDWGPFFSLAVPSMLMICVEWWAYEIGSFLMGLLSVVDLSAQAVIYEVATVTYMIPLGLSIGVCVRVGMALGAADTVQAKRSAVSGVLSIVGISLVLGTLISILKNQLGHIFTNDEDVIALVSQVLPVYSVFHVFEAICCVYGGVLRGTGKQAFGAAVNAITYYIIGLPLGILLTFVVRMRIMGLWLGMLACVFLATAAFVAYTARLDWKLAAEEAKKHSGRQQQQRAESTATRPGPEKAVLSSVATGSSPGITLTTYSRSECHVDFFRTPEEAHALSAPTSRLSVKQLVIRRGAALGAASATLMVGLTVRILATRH
Sequence of CYP2C19 (P33261 whole entry): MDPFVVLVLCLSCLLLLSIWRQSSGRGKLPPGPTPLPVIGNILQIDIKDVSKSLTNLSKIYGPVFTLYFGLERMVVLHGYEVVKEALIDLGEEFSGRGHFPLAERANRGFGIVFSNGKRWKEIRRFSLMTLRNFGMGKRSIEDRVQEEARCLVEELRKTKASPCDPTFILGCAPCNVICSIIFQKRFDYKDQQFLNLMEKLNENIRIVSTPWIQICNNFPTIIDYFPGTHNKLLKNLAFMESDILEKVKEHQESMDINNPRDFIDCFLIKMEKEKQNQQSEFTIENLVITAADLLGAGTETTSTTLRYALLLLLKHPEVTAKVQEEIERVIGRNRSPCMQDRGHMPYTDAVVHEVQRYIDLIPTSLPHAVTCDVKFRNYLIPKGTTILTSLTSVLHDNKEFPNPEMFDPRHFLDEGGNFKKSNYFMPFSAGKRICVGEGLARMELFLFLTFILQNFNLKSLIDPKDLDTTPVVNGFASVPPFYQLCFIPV

In general, IC50 refers to the concentration at which inhibition is half-maximal. Consider `CC(O)c1cc(C(=O)N[C@@H](C)Cn2ccc(-c3ccc(C#N)c(Cl)c3)n2)[nH]n1` (stereo partly shown) [Darolutamide, darolutamide], for which the IC50 is 81.9 µM in series [1]; above 50 µM in series [2]; above 50 µM in series [3]; 4.5 µM in series [4]; above 100 µM in series [6]; 64.1 µM in [7]. Besides, the IC50 in [8] was above 100 µM; in series [9], 1.3 µM; in series [10] it was 9.5 µM; in series [12], above 100 µM. Moreover, the “Overall assessment of CYP3A4 induction (RIS method)” value in series [5] is “moderate-to-strong inducers”. The “CYP3A4 induction as % of rifampicin response” value in series [11] came out at 28%. Besides, the “induction of CYP3A4 enzymatic activity” value in series [11] was at most 5.3 fold.
As for `CC(=O)c1cc(C(=O)N[C@@H](C)Cn2ccc(-c3ccc(C#N)c(Cl)c3)n2)[nH]n1` [Keto-darolutamide, keto-darolutamide], the IC50 is 51.9 µM in series [1] (read-out: IC50, CYP2D6, human liver microsomes, substrate bufuralol); above 2 µM in [2] (read-out: IC50, OCT2, HEK cells, substrate 3H-MPP+, reference imipramine); above 10 µM in series [3] (read-out: IC50, MRP2, HEK cells, substrate CDCF, reference benzbromarone); above 2 µM in [4] (read-out: IC50, OAT3, HEK cells, substrate furosemide, reference probenecid); above 100 µM in [6] (read-out: IC50, CYP2E1, human liver microsomes, substrate chlorzoxazone); 39.5 µM in series [7] (read-out: IC50, CYP2C19, human liver microsomes, substrate S-mephenytoin). Moreover, the IC50 worked out at 48.6 µM in [8] (read-out: IC50, CYP2C8, human liver microsomes, substrate paclitaxel); 3 µM in series [10] (read-out: IC50, MATE2 K, HEK cells, substrate metformin, reference pyrimethamine); 54.2 µM in series [12] (read-out: IC50, CYP2B6, human liver microsomes, substrate bupropion). Further, in [13], the “maximal fold induction of CYP2B6” value is on record as below 2 fold. The “Overall assessment of CYP3A4 induction (RIS method)” value in series [5] is on record as “weak-to-moderate inducer”. Further, in series [11], the “induction of CYP3A4 enzymatic activity” value was at most 5.4 fold.

The values above are taken from PMC6828636 (European Journal of Drug Metabolism and Pharmacokinetics, 2019).
